# From ChEMBL document CHEMBL2040727, “Substituted thiazoles VI. Synthesis and antitumor activity of new 2-acetamido- and 2 or 3-propanamido-thiazole analogs” (2012)
# What was measured:
# Format in all cases: functional
# [1] = test system: MOLT-4; assay: Growth inhibition of human MOLT4 cells at 10 uM after 48 hrs by coulter counter analysis; conditions: MOLT-4, 48 h, read-out: GI
# In short: (§1)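 Single-dose NCI 60-line panel screen of test compounds. Cells grown in RPMI 1640 with 10% FBS. Compounds dissolved in DMSO, then diluted in phosphate buffer saline (final DMSO below 1%). Wells run in duplicate at 6 × 10⁴ cells/ml. Controls held PBS and DMSO at matching dilutions. Incubation 48 h at 37 °C under humidified 5% CO2. Cells diluted tenfold in saline and counted by Coulter counter. Percent growth inhibition taken from mean-graph of treated-cell growth.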
# [2] = test system: RPMI-8226; assay: Growth inhibition of human RPMI8226 cells at 10 uM after 48 hrs by coulter counter analysis; conditions: RPMI-8226, 48 h, read-out: GI; in short: as §1
# [3] = test system: SR; assay: Growth inhibition of human SR cells at 10 uM after 48 hrs by coulter counter analysis; conditions: read-out: GI
# In short: (§2)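 Single-dose screen in the NCI 60 cell line panel. Cells grown in RPMI 1640 with 10% FBS. Compounds dissolved in DMSO and diluted in phosphate buffered saline, final DMSO under 1%. Duplicate wells seeded from culture at 6 × 10⁴ cells/ml. Incubated 48 h at 37 °C, humidified, 5% CO2. Cells diluted tenfold in saline and Coulter-counted. Percent growth inhibition computed against PBS/DMSO controls.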
# [4] = test system: A549; assay: Growth inhibition of human A549/ATCC cells at 10 uM after 48 hrs by coulter counter analysis; conditions: A549, 48 h, read-out: GI; in short: as §1
# [5] = test system: NCI-H226; assay: Growth inhibition of human NCI-H226 cells at 10 uM after 48 hrs by coulter counter analysis; conditions: NCI-H226, 48 h, read-out: GI; in short: as §1
# [6] = test system: NCI-H322M; assay: Growth inhibition of human NCI-H322M cells at 10 uM after 48 hrs by coulter counter analysis; conditions: read-out: GI; in short: as §1
# [7] = test system: NCI-H460; assay: Growth inhibition of human NCI-H460 cells at 10 uM after 48 hrs by coulter counter analysis; conditions: NCI-H460, 48 h, read-out: GI; in short: as §1
# [8] = test system: NCI-H522; assay: Growth inhibition of human NCI-H522 cells at 10 uM after 48 hrs by coulter counter analysis; conditions: NCI-H522, 48 h, read-out: GI; in short: as §1
# [9] = test system: COLO 205; assay: Growth inhibition of human COLO205 cells at 10 uM after 48 hrs by coulter counter analysis; conditions: COLO 205, 48 h, read-out: GI; in short: as §1
# [10] = test system: HCC 2998; assay: Growth inhibition of human HCC2998 cells at 10 uM after 48 hrs by coulter counter analysis; conditions: HCC 2998, 48 h, read-out: GI; in short: as §1
# [11] = test system: HCT-116; assay: Growth inhibition of human HCT116 cells at 10 uM after 48 hrs by coulter counter analysis; conditions: HCT-116, 48 h, read-out: GI; in short: as §1
# [12] = test system: HCT-15; assay: Growth inhibition of human HCT15 cells at 10 uM after 48 hrs by coulter counter analysis; conditions: HCT-15, 48 h, read-out: GI; in short: as §1
# [13] = test system: HT-29; assay: Growth inhibition of human HT-29 cells at 10 uM after 48 hrs by coulter counter analysis; conditions: HT-29, 48 h, read-out: GI; in short: as §1
# [14] = test system: KM12; assay: Growth inhibition of human KM12 cells at 10 uM after 48 hrs by coulter counter analysis; conditions: KM12, 48 h, read-out: GI; in short: as §1
# [15] = test system: SW-620; assay: Growth inhibition of human SW620 cells at 10 uM after 48 hrs by coulter counter analysis; conditions: SW-620, 48 h, read-out: GI; in short: as §2
# [16] = test system: SF-268; assay: Growth inhibition of human SF268 cells at 10 uM after 48 hrs by coulter counter analysis; conditions: SF-268, 48 h, read-out: GI; in short: as §1
# [17] = test system: SF-539; assay: Growth inhibition of human SF539 cells at 10 uM after 48 hrs by coulter counter analysis; conditions: SF-539, 48 h, read-out: GI; in short: as §1
# [18] = test system: SNB-75; assay: Growth inhibition of human SNB75 cells at 10 uM after 48 hrs by coulter counter analysis; conditions: SNB-75, 48 h, read-out: GI; in short: as §2
# [19] = test system: LOX IMVI; assay: Growth inhibition of human LOXIMVI cells at 10 uM after 48 hrs by coulter counter analysis; conditions: read-out: GI; in short: as §1
# [20] = test system: M14; assay: Growth inhibition of human M14 cells at 10 uM after 48 hrs by coulter counter analysis; conditions: M14, 48 h, read-out: GI; in short: as §1
# [21] = test system: MDA-MB-435; assay: Growth inhibition of human MDA-MB-435 cells at 10 uM after 48 hrs by coulter counter analysis; conditions: MDA-MB-435, 48 h, read-out: GI; in short: as §1
# [22] = test system: SK-MEL-28; assay: Growth inhibition of human SK-MEL-28 cells at 10 uM after 48 hrs by coulter counter analysis; conditions: SK-MEL-28, 48 h, read-out: GI; in short: as §1
# [23] = test system: SK-MEL-5; assay: Growth inhibition of human SK-MEL-5 cells at 10 uM after 48 hrs by coulter counter analysis; conditions: SK-MEL-5, 48 h, read-out: GI; in short: as §1
# [24] = test system: IGROV-1; assay: Growth inhibition of human IGROV1 cells at 10 uM after 48 hrs by coulter counter analysis; conditions: IGROV-1, 48 h, read-out: GI; in short: as §1
# [25] = test system: OVCAR-4; assay: Growth inhibition of human OVCAR4 cells at 10 uM after 48 hrs by coulter counter analysis; conditions: OVCAR-4, 48 h, read-out: GI; in short: as §1
# [26] = Growth inhibition of human NCI-ADR-RES cells at 10 uM after 48 hrs by coulter counter analysis; conditions: read-out: GI; in short: as §1
# [27] = test system: 786-0; assay: Growth inhibition of human 786-0 cells at 10 uM after 48 hrs by coulter counter analysis; conditions: 786-0, 48 h, read-out: GI; in short: as §1
# [28] = test system: ACHN; assay: Growth inhibition of human ACHN cells at 10 uM after 48 hrs by coulter counter analysis; conditions: read-out: GI; in short: as §1
# [29] = test system: CAKI-1; assay: Growth inhibition of human Caki1 cells at 10 uM after 48 hrs by coulter counter analysis; conditions: CAKI-1, 48 h, read-out: GI; in short: as §1
# [30] = test system: RXF 393; assay: Growth inhibition of human RXF393 cells at 10 uM after 48 hrs by coulter counter analysis; conditions: RXF 393, 48 h, read-out: GI; in short: as §1
# [31] = test system: PC-3; assay: Growth inhibition of human PC3 cells at 10 uM after 48 hrs by coulter counter analysis; conditions: PC-3, 48 h, read-out: GI; in short: as §1
# [32] = test system: DU-145; assay: Growth inhibition of human DU145 cells at 10 uM after 48 hrs by coulter counter analysis; conditions: DU-145, 48 h, read-out: GI; in short: as §1
# [33] = test system: MCF7; assay: Growth inhibition of human MCF7 cells at 10 uM after 48 hrs by coulter counter analysis; conditions: MCF7, 48 h, read-out: GI; in short: as §1
# [34] = test system: MDA-MB-231; assay: Growth inhibition of human MDA-MB-231 cells at 10 uM after 48 hrs by coulter counter analysis; conditions: MDA-MB-231, 48 h, read-out: GI; in short: as §1
# [35] = Growth inhibition of human Hs 578T cells at 10 uM after 48 hrs by coulter counter analysis; conditions: read-out: GI; in short: as §1
# [36] = test system: CCRF-CEM; assay: Growth inhibition of human CCRF-CEM cells at 10 uM after 48 hrs by coulter counter analysis; conditions: read-out: GI; in short: as §1
SMILES,inhibition of growth at 10 µM [1] [%],inhibition of growth at 10 µM [2] [%],inhibition of growth at 10 µM [3] [%],inhibition of growth at 10 µM [4] [%],inhibition of growth at 10 µM [5] [%],inhibition of growth at 10 µM [6] [%],inhibition of growth at 10 µM [7] [%],inhibition of growth at 10 µM [8] [%],inhibition of growth at 10 µM [9] [%],inhibition of growth at 10 µM [10] [%],inhibition of growth at 10 µM [11] [%],inhibition of growth at 10 µM [12] [%],inhibition of growth at 10 µM [13] [%],inhibition of growth at 10 µM [14] [%],inhibition of growth at 10 µM [15] [%],inhibition of growth at 10 µM [16] [%],inhibition of growth at 10 µM [17] [%],inhibition of growth at 10 µM [18] [%],inhibition of growth at 10 µM [19] [%],inhibition of growth at 10 µM [20] [%],other results
Cc1cnc(NC(=O)CN2CCN(c3ccccc3)CC2)s1,< 10,< 10,< 10,< 10,< 10,< 10,< 10,< 10,< 10,< 10,< 10,< 10,< 10,< 10,< 10,< 10,< 10,< 10,< 10,< 10,inhibition of growth at 10 µM [21]: < 10%; inhibition of growth at 10 µM [22]: < 10%; inhibition of growth at 10 µM [23]: < 10%; inhibition of growth at 10 µM [24]: < 10%; inhibition of growth at 10 µM [25]: < 10%; inhibition of growth at 10 µM [26]: < 10%; inhibition of growth at 10 µM [27]: < 10%; inhibition of growth at 10 µM [28]: < 10%; inhibition of growth at 10 µM [29]: < 10%; inhibition of growth at 10 µM [30]: < 10%; inhibition of growth at 10 µM [31]: < 10%; inhibition of growth at 10 µM [32]: < 10%; inhibition of growth at 10 µM [33]: < 10%; inhibition of growth at 10 µM [34]: < 10%; inhibition of growth at 10 µM [35]: < 10%; inhibition of growth at 10 µM [36]: 69.3%
CCOC(=O)c1sc(NC(=O)C(C)N(CC)CC)nc1C (configuration not stated),< 10,< 10,< 10,< 10,< 10,< 10,< 10,< 10,< 10,< 10,< 10,< 10,< 10,< 10,< 10,< 10,< 10,16.4,< 10,< 10,inhibition of growth at 10 µM [21]: < 10%; inhibition of growth at 10 µM [22]: < 10%; inhibition of growth at 10 µM [23]: < 10%; inhibition of growth at 10 µM [24]: < 10%; inhibition of growth at 10 µM [25]: < 10%; inhibition of growth at 10 µM [26]: < 10%; inhibition of growth at 10 µM [27]: < 10%; inhibition of growth at 10 µM [28]: < 10%; inhibition of growth at 10 µM [29]: 12%; inhibition of growth at 10 µM [30]: < 10%; inhibition of growth at 10 µM [31]: < 10%; inhibition of growth at 10 µM [32]: < 10%; inhibition of growth at 10 µM [33]: < 10%; inhibition of growth at 10 µM [34]: < 10%; inhibition of growth at 10 µM [35]: < 10%; inhibition of growth at 10 µM [36]: < 10%
